Sampled rows, rich in hits. Any-hit rate of the full collection: about 1.7%.
Ecoli rRNA inh = inhibitors of bacterial rRNA selective over humanized ribosomes. E. coli WT GFP vs humanized-ribosome RFP mutants, fluorescence, 24 h; active compounds read low; DMSO median 0, no signal -100. GFP signal change (wild-type ribosome), % (no concentration beside the values). hit rate 1.6% among 350,000. AID 720706;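 active means significant combined selectivity score with lowered wild-type GFP, culture density cut under 30%, mutant RFP and density less affected; inactive means any of these conditions unmet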
CaV13 FRET inh = Primary screen for inhibitors of IQ motif and Ca2+-dependent inactivation inhibitor domain binding in CACNA1D, Förster resonance energy transfer in living cells, …; HEK cells, CFP/YFP FRET ICDI-IQ, plate reader, 10 min; percent FRET-ratio fall versus neutral wells; inhibition, % at 12.3 µM; hit rate 0.098% among 340,000; AID 743397;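 active means mean replicate inhibition of at least 30% and at least 1% of replicates passing that level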
CFTR F508del cor = correctors of CFTR F508del function in bronchial epithelial cells; CFBE cells, YFP halide quenching; stimulated with forskolin plus potentiator P3; % fluorescence drop versus neutral controls; activity (quench increase), % at 7.58 µM; hit rate 0.36% among 350,000;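 active means mean added fluorescence quench of at least 8% versus neutral control, with both replicates also reaching 8%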;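 further: cells transiently co-express mutant CFTR-F508del with the halide-sensitive YFP; corrector assay measuring rescue of mutant channel to the surface after 24 h compound exposure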
Cneo AK release = Cryptococcus neoformans lysis via adenylate kinase release. hit rate 0.2% among 360,000. C. neoformans lysis, adenylate kinase release luminescence, 4 h; normalised: neutral wells 0, clomiphene wells 100. lysis activity, % at 15 µM;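 active means mean lysis activity across replicates of at least 80%, whatever share of replicates individually reach that level; inactive means mean lysis activity below 80%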
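Assay system: C. neoformans cells. Amount: yeast cell density of 5 × 10^6 cells/mL. Technique: AK luminescence. Buffer or medium: YPD. Times: static 4 h at 37 °C with compound, 1 h detection. Dosing: single-point compound dose. Read-out: lysis from increased AK signal.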
A number is an active result; . = inactive; / = no result given.

SMILES	Ecoli rRNA inh	CaV13 FRET inh	CFTR F508del cor	Cneo AK release
CCOc1ccc(Cl)cc1C1=CC(=O)C[C@H](c2ccc(OC)cc2)C1	.	.	9.1	.
C(=C\c1ccccc1)/C=N/N1CCN(Cc2ccccc2)CC1	-25	.	.	/
NNC(=O)c1ccc(COc2ccc3ccccc3c2)o1	-25	.	.	/
Cc1ccc2c(c1)c1ccc3c(c1n2C)C(=O)C=CC3=O	.	.	.	.
O=C(/C=C/c1ccc(S(=O)(=O)N2CCOCC2)cc1)N1CCN(c2ccc(F)cc2)CC1	.	.	.	/
O=C(O)c1ccc(Cl)cc1NC(=O)C1CCN(S(=O)(=O)c2cccs2)CC1	-17.7	.	.	.
C[C@H]1CN(C)C(=O)c2cccc(NS(C)(=O)=O)c2O[C@H]1CN(C)C	.	/	/	/
O=C(Nc1cc(F)ccc1F)N[C@@H]1CC[C@@H](CCn2cc(C3CC3)nn2)O[C@H]1CO	.	/	.	.
Cn1cnnc1SCC(=O)Nc1ccc(S(=O)(=O)N2CCOCC2)cc1	.	.	12.3	.
N#CC1=C(N)Oc2cc(N)ccc2C1c1ccc(F)cc1 (stereo not drawn)	/	.	/	.
C[C@@H]1CN([C@H](C)CO)S(=O)(=O)c2ccc(C3=CCCCC3)cc2O[C@H]1CN(C)C(=O)C1CC1	.	/	.	.
C[C@@H]1CN([C@H](C)CO)S(=O)(=O)c2ccc(-c3cccc(C#N)c3)cc2O[C@H]1CN(C)C	.	/	/	.
O=C1CN(S(=O)(=O)c2ccccc2)C[C@H]2[C@@H](c3ccc(C#CCc4ccccc4)cc3)[C@@H](CO)N12	.	/	.	/
COC(=O)C1=C(C)NC2=C(C(=O)CCC2)C1c1ccc(-c2ccsc2C(=O)OC)o1 (stereo not drawn)	-24.0	.	.	/
CN(CC(=O)Nc1ccc(F)cc1)C(=O)Cn1c(=O)oc2ccccc21	.	.	.	.
Cc1c(Cc2ccc3c(c2)OCO3)sc(NC(=O)C2CC2)c1C(N)=O	-27	.	.	.
N#CC(C#N)=C1C=C2C=C(N3CCCCCC3)CCC2CC1 (stereo not drawn)	.	.	66.6	/
Cc1ccc(-c2cc(C(=O)N/N=C/c3ccco3)[nH]n2)cc1	/	.	/	.
COc1ccc(N2CCc3c(C)nc4c(OC)cc(OC)cc4c32)c(OC)c1	/	.	/	.
COc1ccc(S(=O)(=O)N(C)C[C@H]2Oc3ccc(NC(=O)CCCCCC(=O)Nc4ccccc4N)cc3C(=O)N([C@H](C)CO)C[C@H]2C)cc1	.	/	.	.
Cc1ccc(S(=O)(=O)Nc2ccc3c(c2)C(=O)N([C@@H](C)CO)C[C@H](C)[C@H](CN(C)C(=O)Nc2c(C)noc2C)OCCCC[C@H](C)O3)cc1	.	/	.	.
CC(Nc1ncnc2ccccc12)c1ccccc1 (stereo not drawn)	-30	.	.	.
CC(=O)/C(C#N)=C1\NC(=O)C(Cc2ccccc2C)S1 (stereo not drawn)	-30	.	11	.
COc1ccc(NC(=O)N(C)C[C@H]2OCCCC[C@@H](C)Oc3ccc(N(C)C)cc3C(=O)N([C@@H](C)CO)C[C@@H]2C)cc1	.	/	.	.
COC(=O)c1c(-c2ccc(F)cc2)csc1NC(=O)C1CCCO1 (stereo not drawn)	.	.	.	/
SMILES	Ecoli rRNA inh	CaV13 FRET inh	CFTR F508del cor	Cneo AK release
COc1ccc(N2CCc3c(C)nc4c(OC)cc(OC)cc4c32)cc1	.	.	11	/
CC(C)OC(=O)NCCOC(=O)Nc1ccc(Cl)cc1	-21.2	.	.	/
O/N=C\c1ccccc1Oc1ccc(F)cc1	-25	.	.	/
CCOC(=O)c1cnc(-n2nc(C)cc2C)nc1NC1CCCC1	-49	.	.	.
COc1cc(OC)c(-c2c3cc(O)c(=O)cc-3oc3cc(O)c(O)cc23)cc1OC	.	.	21	/
COc1ccc(NC(=O)Nc2ccc3c(c2)C(=O)N([C@@H](C)CO)C[C@H](C)[C@@H](CN(C)C(=O)C2CCCCC2)OCCCC[C@@H](C)O3)cc1	.	/	.	.
COc1ccc(OC)c2c1C(=O)c1ccccc1C2=O	/	.	/	/
C[C@@H]1CN([C@H](C)CO)C(=O)c2cc(C3=CCCC3)cnc2O[C@@H]1CN(C)C(=O)c1cccnc1	.	/	.	.
COc1ccc(CCNc2nc(-c3ccncc3)cs2)cc1OC	-27	.	.	/
COc1ccccc1CNC(=O)C[C@@H]1C[C@H]2c3cc(NC(=O)NC4CCCC4)ccc3O[C@H]2[C@H](CO)O1	.	/	.	.
COc1ccccc1OCC(=O)Nc1ccc(S(=O)(=O)Nc2cc(C)on2)cc1	.	.	.	.
C[C@H](O)C#Cc1ccc2c(c1)O[C@H](CN(C)C(=O)C1CCCCC1)[C@H](C)CN([C@@H](C)CO)S2(=O)=O	.	/	.	93.8
C[C@H](CO)N1C[C@H](C)[C@H](CN(C)C(=O)Nc2ccc(F)cc2)OCCCC[C@H](C)Oc2ccc(NS(=O)(=O)c3ccc(Cl)cc3)cc2C1=O	.	/	.	.
CO[C@H]1CN(C)C(=O)c2cc(NS(=O)(=O)c3ccc(C)cc3)ccc2OC[C@H](C)N(C)C[C@H]1C	.	/	.	115.7
CC1CC(C)CN(C(=O)/C=C/c2ccc(S(=O)(=O)N3CCOCC3)cc2)C1 (stereo not drawn)	.	.	8.4	.
O=C(CN1CCN(Cc2ccc(Cl)cc2)CC1)N/N=C/C=C/c1ccccc1[N+](=O)[O-]	-42	.	/	/
S=C(Nc1cccc(Cl)c1)Nc1ccccc1Oc1ccccc1	/	.	/	.
CN(c1ccccc1)S(=O)(=O)c1ccccc1Br	-38.4	.	.	.
COc1ccccc1CN(C)CC(=O)Nc1ccc(Cl)cc1F	.	.	.	/
CCCn1cc(S(=O)(=O)c2ccc(C)cc2)c(=O)c2cc(OC)ccc21	.	.	.	.
C[C@@H]1CN([C@@H](C)CO)C(=O)Cc2cc(NC(=O)CCCCCC(=O)Nc3ccccc3N)ccc2O[C@H]1CN(C)C(=O)Nc1ccc(F)cc1	.	/	.	/
COc1ccc(NC(=O)N(C)C[C@@H]2OCCCC[C@@H](C)Oc3ccc(NC(=O)C4CCCCC4)cc3C(=O)N([C@H](C)CO)C[C@H]2C)cc1	.	/	.	.
COc1ccc(NC(=O)N[C@@H]2CC[C@@H](CCn3cc(-c4ccc(F)cc4)nn3)O[C@@H]2CO)cc1	.	/	9.2	.
CC(=O)n1cc(N(C(=O)CCl)c2ccc([N+](=O)[O-])cc2)c2ccccc21	-35.8	.	.	.
O=C(C[C@H]1CC[C@H]2[C@@H](COC[C@@H](O)CN2C(=O)c2ccc(F)cc2)O1)N1CCOCC1	.	/	.	105
CCN(CC)S(=O)(=O)c1cc(NS(=O)(=O)c2c(Cl)cccc2Cl)ccc1C	.	.	.	/
Cc1ccc(CS(=O)Cc2ccc(C(=O)NCCCc3ccccc3)o2)cc1 (stereo not drawn)	.	.	.	.
CCCCNC(=O)c1onc(CSc2cc(C)ccc2C)c1C(=O)O	-39.7	.	.	.

Screens as filed in PubChem BioAssay.
